# In ChEMBL document CHEMBL1158063, “Awajanomycin, a Cytotoxic gamma-lactone-delta-lactam metabolite from marine-derived Acremonium sp. AWA16-1” (J Nat Prod, 2006):
# Calls of active or inactive are those of the source. The calls are words filed in the database; no cut-off is given here.
# Assays:
# Salinivibrio costicola = assay: Antimicrobial activity against sSalinivibrio costicola ATCC 33508 at 50 ug/disk after 48 hrs by paper disk method; format: functional, organism-based
# Outline: (§1)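 Paper disk method on marine broth agar seeded with the marine strain. Each 6 mm disk was loaded with 50 µg sample, air-dried, and laid on the plate. Inhibition zone read after 48 h at 30 °C.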
# [1] = system: Leeuwenhoekiella marinoflava; assay: Antimicrobial activity against Cytophaga marinoflava IFO 14170 at 50 ug/disk after 48 hrs by paper disk method; format: functional, organism-based; outline: as §1
# Alphaproteobacteria = assay: Antimicrobial activity against Alphaproteobacteria MBIC3368 at 50 ug/disk after 48 hrs by paper disk method; format: functional, organism-based; outline: as §1
# A549 [2] = assay: Cytotoxicity against human A549 cells after 72 hrs by alamar blue assay; format: functional, cell-based; settings: A549, 72 h
# Outline: (§2)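 A549 lung adenocarcinoma cells in DMEM with 10% FBS were seeded at 8 × 10^3 cells/well and preincubated 14 h at 37 °C under 5% CO2. Serially diluted samples were then added for 72 h. Alamar Blue was added for a further 4 h, and viability was read as absorbance at 590 nm.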
# Staphylococcus aureus = assay: Antimicrobial activity against Staphylococcus aureus IFO 12732 at 50 ug/disk after 48 hrs by paper disk method; format: functional, organism-based
# Outline: (§3)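 Paper disk diffusion on nutrient broth agar plates seeded with the test strain. Sample loaded at 50 µg per 6 mm disk, air-dried, and placed on the agar surface. Growth-inhibition zone measured after 48 h incubation at 30 °C.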
# Candida albicans = assay: Antimicrobial activity against sCandida albicans IFO 1060 at 50 ug/disk after 48 hrs by paper disk method; format: functional, organism-based; outline: as §3
# Escherichia coli = assay: Antimicrobial activity against Escherichia coli IFO 3301 at 50 ug/disk after 48 hrs by paper disk method; format: functional, organism-based; outline: as §3
# Bacillus subtilis = assay: Antimicrobial activity against Bacillus subtilis IFO 3134 at 50 ug/disk after 48 hrs by paper disk method; format: functional, organism-based; outline: as §3
# A549 [3] = assay: Cytotoxicity against human A549 cells after 72 hrs up to 125 ug/mL by alamar blue assay; format: functional, cell-based; outline: as §2
SMILES,Activity (Salinivibrio costicola),Activity [1],Activity (Alphaproteobacteria),IC50 (A549 [2]),Activity (Staphylococcus aureus),Activity (Candida albicans),Activity (Escherichia coli),Activity (Bacillus subtilis),Activity (A549 [3])
CCCCCCCC(O)/C=C/[C@@H]1[C@@H]2OC(=O)[C@@]1(O)C(=O)N[C@@H]2C (some centres undefined) [AWAJANOMYCIN],inactive,inactive,inactive,27.5 µg/mL,inactive,inactive,inactive,inactive,
CCCCCCCC(O)/C=C/[C@@H]1[C@H](O)[C@@H](C)NC(=O)[C@]1(O)C(=O)O (some centres undefined),inactive,inactive,inactive,,inactive,inactive,inactive,inactive,inactive
CCCCCCCC(O)/C=C/[C@@H]1[C@H](O)[C@@H](C)NC(=O)[C@]1(O)CO (some centres undefined),inactive,inactive,inactive,46.4 µg/mL,inactive,inactive,inactive,inactive,
